procasp3 activ = activators of human procaspase-3 D3A mutant, primary screen, biochemical, absorbance, PC-3 D3A mutant, single concentration; recombinant procaspase-3 D3A, Ac-DEVD-pNA absorbance 405 nm; activation, % at 8.5 µM; 330,000 tested, 0.11% active; AID 463141, 2010; Caspase-3 (Homo sapiens), P42574;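 active means activation above the mean of all tested compounds plus 3 SD, cut at about 21% in these data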;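 further: 0% = DMSO alone and 100% = DMSO wells spiked with extra 5 µM PC-3 D3A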
Target sequence (P42574 whole entry D9A/D28A/D175A): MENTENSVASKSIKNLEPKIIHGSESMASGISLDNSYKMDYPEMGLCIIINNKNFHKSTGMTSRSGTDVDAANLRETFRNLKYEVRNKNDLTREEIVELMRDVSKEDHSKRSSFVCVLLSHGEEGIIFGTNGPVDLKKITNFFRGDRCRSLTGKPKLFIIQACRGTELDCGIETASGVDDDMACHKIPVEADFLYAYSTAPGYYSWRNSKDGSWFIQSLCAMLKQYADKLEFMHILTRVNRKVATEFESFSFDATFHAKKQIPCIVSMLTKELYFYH
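Evaluation: percent activation relative to control range; Material: Procaspase-3 D3A mutant, all three cleavage aspartates alanine; Compound: single dose, 8.5 µM nominal compound, 0.8% DMSO; Replication: one well per compound; Signal: absorbance at 405 nm, 0 and 120 min; Schedule: 1 h preincubation plus 2 h reaction at 25 °C.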
Tb MetRS inh = T. brucei MetRS inhibitors, primary screen, biochemical, luminescence; inhibition, % at 11.9 µM; purified T. brucei MetRS, ATP depletion, Kinase-Glo luminescence; AID 624268, 2012; 360,000 tested, 0.4% active; methionyl-tRNA synthetase (Trypanosoma brucei brucei);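 active means inhibition above a per-plate cutoff of the control wells' mean inhibition plus 3 SD, cut at about 5.5% in these data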;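 further: 0% = DMSO wells median and 100% = median of wells with control inhibitor compound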
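Material – parasite MetRS enzyme · Medium – HEPES-MgCl2-KCl buffer plus DTT, spermine, BSA, pyrophosphatase · Reagent – ATP, methionine and E. coli bulk tRNA substrates · Times – 15 min enzyme-compound preincubation, 2 h reaction, 10 min detection, 25 °C · Measured by – luminescence of leftover ATP · Evaluation – percent inhibition relative to median high and low control wells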
MsrA inhibitor = bovine MsrA enzyme inhibitors, primary screen, biochemical, absorbance, HTS. 360,000 tested, 0.75% active. purified bovine MsrA, absorbance read-out. AID 651718, 2012. Methionine sulfoxide reductase A (Bos taurus). inhibition, % at 15.5 µM;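 further: 0% = vehicle wells with enzyme and 100% = reference inhibitor wells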
MsrA act = bovine MsrA enzyme activators, primary screen, biochemical, absorbance, HTS. Methionine sulfoxide reductase A (Bos taurus). purified bovine MsrA, absorbance read-out. activation, % at 10.6 µM. 360,000 tested, 0.3% active. AID 602163, 2012; in the data active means activation above about 7.5%;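 further: 0% = vehicle and 100% = reference activator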
proCasp7 act = procaspase-7 activators, primary screen, counter-screen for procaspase-3 activator project, biochemical, absorbance, HTS, human. activation, % at 8.5 µM. Caspase-7 (Homo sapiens), P55210. 330,000 tested, 0.093% active. recombinant procaspase-7, Ac-DEVD-pNA absorbance 405 nm; D23A/D198A/D206A triple mutant, cannot self-cleave; scale: DMSO 0, 5 µM enzyme 100;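 active means percent activation above the screen-wide mean plus 3 SD, cut at about 25% in these data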
Target sequence (P55210 whole entry D23A/D198A/D206A): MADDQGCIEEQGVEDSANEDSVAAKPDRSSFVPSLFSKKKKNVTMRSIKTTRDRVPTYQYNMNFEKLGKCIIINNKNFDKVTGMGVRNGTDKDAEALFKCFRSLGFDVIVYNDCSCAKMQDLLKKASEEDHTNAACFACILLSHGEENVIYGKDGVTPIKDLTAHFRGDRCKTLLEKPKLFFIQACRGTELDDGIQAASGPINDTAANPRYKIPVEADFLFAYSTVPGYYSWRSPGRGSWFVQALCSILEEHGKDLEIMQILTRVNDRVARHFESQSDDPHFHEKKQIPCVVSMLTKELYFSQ
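Detection: p-Nitroaniline absorbance at 405 nm, read at 0 and 120 min; system: Uncleavable procaspase-7 mutant enzyme; evaluation: % activation from two-timepoint absorbance difference, scaled to controls; times: 1 h enzyme–compound preincubation and 2 h substrate reaction, both 25 °C; buffer or medium: Zinc-free HEPES pH 7.4 with 300 mM NaCl, 0.01% Triton X-100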
MsrA inh confirm = bovine MsrA inhibitors, retest, confirmation, biochemical, absorbance, HTS; shares compounds with MsrA inhibitor; purified bovine MsrA, absorbance read-out; inhibition, % at 15.5 µM; 2,300 tested, 41% active; AID 651822, 2012;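 further: coupled to thioredoxin reductase with NADPH and selenocystamine and DMSO as substrate; 0% = vehicle only and 100% = full effect of reference inhibitor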
Active calls of the source: *; / = not tested or not shown. Shown are actives, neighbours in structure and some others; about 1.5% of the full set was active somewhere. Unless noted, no stated cut-off is given here; in the data, active means inhibition above about 4.5%; inactive means the rest.

SMILES	procasp3 activ	Tb MetRS inh	MsrA inhibitor	MsrA act	proCasp7 act	MsrA inh confirm
CCN1C(=O)/C(=C\c2nc3ccccc3c(=O)n2CC)c2ccccc21	-3	-1	4.7*	-10	-1	1
CCOP(=O)(OCC)c1nc(-c2cccc3ccccc23)oc1NCc1ccccc1	19	-1	1	-8	20	/
CN(C)c1ccc(/C=N/NC(=O)C(=O)N2CCCCCC2)cc1	-6	0	4.7*	-4	-6	5.9*
Oc1ccc(/C=N/NC(=S)Nc2cccnc2)cc1	-6	0	7.9*	-2	-24	6.2*
NS(=O)(=O)c1cc(C(=O)OCC(=O)Nc2ccccc2[N+](=O)[O-])ccc1Cl	-1	0	12*	-5	7	6.0*
CN(c1cccnc1)c1ccc(NC(=O)Cc2c[nH]c3ccccc23)cc1-c1ccc(F)c(F)c1	/	/	0	/	/	/
C=CCn1c(O)c(N=NC(=S)Nc2ccc(OC)cc2)c2ccccc21	10	-1	-1	-13	-3	/
O=C(N/N=C/c1ccc(Br)s1)c1ccncc1	-3	0	4.7*	-8	4	4.8*
CCOC(=O)c1sc(C)c2c(=O)n(CC)nnc12	-2	0	5.7*	-4	2	3
O=C(CC1S/C(=N/N=C/c2c[nH]c3ccccc23)NC1=O)Nc1ccccc1 (centres undefined)	3	0	4	-6	-4	/
CCOc1ccc(NC(=O)CN(C)C(=O)c2ccc(-c3ccc(C(C)=O)cc3)o2)cc1OCC	6	0	4.9*	-3	3	3
COc1ccc(C2=NS(=O)(=O)N(C)C(C(=O)N3CCOCC3)=C2)cc1	4	0	4	-5	-9	/
C[C@@H]1CCCCO[C@@H](CN(C)C(=O)NC2CCCCC2)[C@@H](C)CN([C@H](C)CO)C(=O)c2cc(N(C)C)ccc2O1	/	/	0	/	/	/
CN(C)c1ccc(/C=N/NC(=O)c2cc(=O)[nH]c3ccccc23)cc1	9	0	7.1*	-2	3	5
c1csc(C2CCCN2c2nc3nonc3nc2NC2CC2)n1 (centres undefined)	3	0	5.7*	-5	-1	1
CCOC(=O)/C(C#N)=C1/C=CN(c2ccc(C)cc2)C=N1	-4	0	6.6*	-6	5	5.2*
CCN(CC)c1ccc(C=C2C(=O)OC3(CCCCC3)OC2=O)cc1	3	0	4	-4	0	/
CN(C)c1ccc(/C=N/NC(=O)c2ccc3c(c2)OCCO3)cc1	-3	0	5.0*	-4	2	5.5*
CCOC(=O)N1CCN(C(=O)C[C@H]2C[C@@]3(C(=O)OC)C(=C[C@H](C(C)C)O[C@@H]3C3CC3)N(Cc3ccccc3)C2=O)CC1	/	/	-1	/	/	/
COc1cccc(/C=C2\SC(N3CCC(C)CC3)=NC2=O)c1OC	-1	-1	5.9*	-4	-6	4
CCOC(=O)/C(C#N)=C1/C=CN(c2ccccc2)C=N1	9	0	5.6*	-8	1	6.0*
Cc1ccc(NC(=O)c2sc3nc(N4CCOCC4)c4c(c3c2N)CC(C)(C)OC4)cc1	-16	0	1	-4	-28	/
Cc1ccc(S(=O)(=O)N/N=C/c2cc(Br)ccc2O)cc1	1	0	4.9*	-7	2	0
COC(=O)C[C@@H]1OC[C@H](C(C)C)N1S(=O)(=O)c1ccc(C)cc1	/	0	1	/	/	/
Cc1cc(-c2cc(NC(=O)Cc3c[nH]c4ccccc34)ccc2Nc2cccnc2)ccc1F	/	/	1	/	/	/
SMILES	procasp3 activ	Tb MetRS inh	MsrA inhibitor	MsrA act	proCasp7 act	MsrA inh confirm
C[C@@H]1CN([C@H](C)CO)C(=O)c2c(c3ccccc3n2C)-c2ccccc2CO[C@@H]1CN(C)C(=O)CCN(C)C	/	/	1	/	/	/
CCOC(=O)CC1(NC(=O)C2CCC(=O)N(CCc3ccccc3)C2)CCCCC1 (centres undefined)	7	0	0	-1	8	/
Cc1c(C(=O)O)cccc1-c1ccc(/C=N/n2cnnc2)o1	3	-1	6.5*	-6	1	4.7*
COc1cc(OC)c(OC)cc1/C=N/NC(=O)c1ccc2nc[nH]c2c1	3	0	2	-3	1	/
O=C(Nc1ccc2c(c1)OCCO2)C(C1CC1)n1c(=O)c(-c2cc3ccccc3[nH]2)nc2ccccc21 (centres undefined)	/	0	0	/	/	/
COc1cc2ccccc2cc1C(=O)OCC(=O)N1CCOCC1	-6	0	0	0	3	/
COc1ccc2cc3cc(C(=O)NCc4ccc5c(c4)OCO5)oc3nc2c1	-2	0	0	-7	-5	/
C#Cc1cccc(Nc2nc(NC(C)C)nc3ccsc23)c1	/	0	0	0	/	/
O=c1[nH]c(=S)[nH]cc1S(=O)(=O)c1cccc(Cl)c1	/	-1	5.8*	3	/	3
COc1ccc(/C=C/C2=NN(Cc3ccccc3)C(=O)CC2)cc1	-7	0	3	-5	-5	/
COCCNC(=O)/C(C#N)=C/C(C)=C/c1ccccc1	1	0	6.0*	-2	-7	3
CCCCCC(=O)NC1CCCCN(C)C1=O (centres undefined)	/	/	0	/	/	/
Nc1[nH]c(C(=O)c2ccccc2)c(-c2ccc(Br)cc2)c1C(=O)c1ccccc1	/	/	0	/	/	/
CN(C)/C=N/c1ncc(C(=O)c2ccccc2)s1	3	-1	5.6*	-6	8	4.7*
COc1ccc(Nc2cc3n(c(=O)n2)CCc2cc(OC)c(OC)cc2-3)c(C)c1	3	-1	4.9*	-5	1	3
Nc1ccc(C=Cc2ccc(N)cc2)cc1	/	-1	5.2*	-15	/	4
COc1cc(/C=N/NC2=NCCCCC2)ccc1O	6	0	2	-2	10	/
CCC(C)CN1C(=O)CSCC1(C)C(=O)NC(C)C (centres undefined)	/	0	0	/	/	/
COc1ccc(-c2nc(=S)c3c(n2CCN2CCOCC2)CC(C)(C)OC3)cc1	-3	-1	4.9*	-12	8	4
COC(=O)C1=C(C)N(Cc2ccccc2C(F)(F)F)C(=NCC2CC2)NC1c1ccc(C(F)(F)F)cc1 (centres undefined)	/	/	-1	/	/	/
